Laboratory results from ChEMBL document CHEMBL1806391, “Synthesis and biological evaluation of novel 5-alkyl-2-arylthio-6-((3,4-dihydroquinolin-1(2H)-yl)methyl)pyrimidin-4(3H)-ones as potent non-nucleoside HIV-1 reverse transcriptase inhibitors” (Bioorg Med Chem, 2011).
Activity calls are given as the source filed them. The rule behind the calls is not given here.

Legend:
[1] = Cytotoxic activity against human MT4 cells assessed as viability of mock-infected cells after 5 days by MTT assay; assay type: cell-based
In short: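 Mock-infected, exponentially growing MT-4 cells (6 × 10⁵ cells/mL) were exposed to serial fivefold compound dilutions in triplicate wells. After 5 days, viability was read by MTT formazan absorbance at 540 and 690 nm. CC₅₀ is the concentration that lowered OD540 of the mock-infected control by 50%, using the median OD of three wells.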

[2] = system: Human immunodeficiency virus 1; assay: Antiviral activity against wild type Human immunodeficiency virus 1 3B infected in human MT4 cells assessed as protection against virus-induced cytotoxicity after 5 days by MTT assay; assay type: functional, organism-based; settings: MT4, 120 h
In short: (§1)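 MT-4 cells, spun 5 min at 1000 rpm, were resuspended at 6 × 10⁵ cells/mL and infected with HIV-1 IIIB or HIV-2 ROD. Compounds were added at the start in serial fivefold dilutions, in triplicate wells. Viability was read by MTT reduction at 540 and 690 nm five days post-infection. EC₅₀ is the concentration giving 50% protection from viral cytopathic effect, using the median OD of three wells.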

[3] = system: Human immunodeficiency virus 2; assay: Antiviral activity against wild type Human immunodeficiency virus 2 ROD infected in human MT4 cells assessed as protection against virus-induced cytotoxicity after 5 days by MTT assay; assay type: functional, organism-based; settings: Human immunodeficiency virus 2, ISOLATE ROD, MT4, 120 h; in short: as §1
[4] = Selectivity index, ratio of CC50 for human MT4 cells to EC50 for wild type Human immunodeficieny virus 1 3B infected in human MT4 cells; assay type: toxicity, cell-based; settings: read-out: Ratio CC50/EC50
In short: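 SI is CC₅₀ in mock-infected MT-4 cells divided by EC₅₀ against HIV-1 IIIB, both from 5-day MTT assays in triplicate wells.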

[5] = system: Human immunodeficiency virus 2; assay: Antiviral activity against Human immunodeficiency virus 2 ROD infected in human MT4 cells assessed as inhibition of viral replication; assay type: functional, organism-based; settings: ISOLATE ROD; in short: as §1

Row | SMILES | CC50 at 120 h [1] [µM] | EC50 [2] [µM] | EC50 [3] [µM] | selectivity ratio [4] | inhibition [5]
1 | Cc1c(CN2CCCc3ccccc32)nc(SCC(=O)c2ccc(F)cc2)[nH]c1=O | 15.4 | 0.46 | > 15.4 | 34 | inactive
2 | O=c1cc(CN2CCCc3ccccc32)nc(SCc2ccccc2)[nH]1 | 94.2 | ≥ 32.2 | > 94.2 | ≤ 3 | inactive
3 | Cc1c(CN2CCCc3ccccc32)nc(SCc2ccc(Cl)cc2)[nH]c1=O | 65.5 | ≥ 2.25 | > 65.5 | ≤ 29 | inactive
4 | COc1ccc(CSc2nc(CN3CCCc4ccccc43)cc(=O)[nH]2)cc1 | 181 | 25.1 | > 181 | 7 | inactive
5 | COc1ccc(CSc2nc(CN3CCCc4ccccc43)c(C)c(=O)[nH]2)cc1 | 59.6 | 0.64 | > 59.6 | 93 | inactive
6 | O=C1Nc2ccc(Cl)cc2[C@@](C#CC2CC2)(C(F)(F)F)O1 [EFAVIRENZ] | > 6.34 | – | – | > 1430 | –
7 | Cc1cn([C@H]2C[C@H](N=[N+]=[N-])[C@@H](CO)O2)c(=O)[nH]c1=O [ZIDOVUDINE] | > 93.5 | – | – | > 6190 | –
8 | Cc1c(CN2CCCc3ccccc32)nc(SCc2ccccc2)[nH]c1=O | 6.69 | > 6.69 | > 6.69 | < 1 | inactive
9 | Cc1c(CN2CCCc3ccccc32)nc(SCC(=O)c2ccc(Cl)cc2)[nH]c1=O | 42.1 | 2.16 | > 42.1 | 19 | inactive
10 | CCc1c(CN2CCCc3ccccc32)nc(SCc2ccc(C#N)cc2)[nH]c1=O | 59.7 | 0.48 | > 59.7 | 125 | inactive
11 | N#Cc1ccc(C(=O)CSc2nc(CN3CCCc4ccccc43)cc(=O)[nH]2)cc1 | > 197 | > 197 | > 197 | > 1 | inactive
12 | Cc1ccnc2c1NC(=O)c1cccnc1N2C1CC1 [NEVIRAPINE] | > 15 | – | – | – | –
13 | Cc1c(CN2CCCc3ccccc32)nc(SCC(=O)c2ccc(C#N)cc2)[nH]c1=O | 44.5 | 7.35 | > 44.5 | 6 | inactive
14 | CCc1c(CN2CCCc3ccccc32)nc(SCC(=O)c2ccc(C)cc2)[nH]c1=O | 288 | 1.06 | > 288 | 271 | inactive
15 | Cc1ccc(CSc2nc(CN3CCCc4ccccc43)cc(=O)[nH]2)cc1 | 64.3 | > 64.3 | > 64.3 | < 1 | inactive
16 | O=c1cc(CN2CCCc3ccccc32)nc(SCc2ccc(F)cc2)[nH]1 | 182 | 29.7 | > 182 | 6 | inactive
17 | CCc1c(CN2CCCc3ccccc32)nc(SCc2ccc(C)cc2)[nH]c1=O | 160 | ≥ 5.42 | > 160 | < 29 | inactive
18 | Cc1ccc(C(=O)CSc2nc(CN3CCCc4ccccc43)c(C)c(=O)[nH]2)cc1 | 62.4 | 1.95 | > 62.4 | 32 | inactive
19 | Cc1c(CN2CCCc3ccccc32)nc(SCc2ccc(F)cc2)[nH]c1=O | 8.67 | > 8.67 | > 8.67 | < 1 | inactive
20 | CCc1c(CN2CCCc3ccccc32)nc(SCc2ccc([N+](=O)[O-])cc2)[nH]c1=O | 195 | 1.03 | > 195 | 188 | inactive
21 | Cc1ccc(CSc2nc(CN3CCCc4ccccc43)c(C)c(=O)[nH]2)cc1 | ≥ 86.2 | ≥ 86.2 | > 86.2 | ≤ 1 | inactive
22 | Cc1c(CN2CCCc3ccccc32)nc(SCc2ccc([N+](=O)[O-])cc2)[nH]c1=O | 76.9 | 1.88 | > 76.9 | 41 | inactive

Row | SMILES | CC50 at 120 h [1] [µM] | EC50 [2] [µM] | EC50 [3] [µM] | selectivity ratio [4] | inhibition [5]
23 | CCc1c(CN2CCCc3ccccc32)nc(SCc2ccc(Cl)cc2)[nH]c1=O | 135 | ≥ 5.42 | > 135 | ≤ 25 | inactive
24 | N#Cc1ccc(CSc2nc(CN3CCCc4ccccc43)cc(=O)[nH]2)cc1 | 86.8 | ≥ 43 | > 86.8 | ≤ 2 | inactive
25 | CCc1c(CN2CCCc3ccccc32)nc(SCC(=O)c2ccc(F)cc2)[nH]c1=O | 156 | 0.57 | > 156 | 273 | inactive
26 | CCc1c(CN2CCCc3ccccc32)nc(SCc2ccc(F)cc2)[nH]c1=O | 133 | > 133 | > 133 | < 1 | inactive
27 | O=C(CSc1nc(CN2CCCc3ccccc32)cc(=O)[nH]1)c1ccccc1 | 153 | 24.6 | > 153 | 6 | inactive
28 | O=C(CSc1nc(CN2CCCc3ccccc32)cc(=O)[nH]1)c1ccc(F)cc1 | 136 | 29.6 | > 136 | 5 | inactive
29 | CCc1c(CN2CCCc3ccccc32)nc(SCC(=O)c2ccc(C#N)cc2)[nH]c1=O | 115 | 1.06 | > 115 | 109 | inactive
30 | O=c1cc(CN2CCCc3ccccc32)nc(SCc2ccc([N+](=O)[O-])cc2)[nH]1 | 73.9 | ≥ 49.5 | > 73.9 | ≤ 2 | inactive
31 | COc1ccc(C(=O)CSc2nc(CN3CCCc4ccccc43)c(C)c(=O)[nH]2)cc1 | 60.7 | 0.42 | > 60.7 | 144 | inactive
32 | CCc1c(CN2CCCc3ccccc32)nc(SCc2ccc(OC)cc2)[nH]c1=O | 147 | 0.59 | > 147 | 244 | inactive
33 | O=C(CSc1nc(CN2CCCc3ccccc32)cc(=O)[nH]1)c1ccc([N+](=O)[O-])cc1 | 209 | > 209 | > 209 | < 1 | inactive
34 | CCc1c(CN2CCCc3ccccc32)nc(SCc2ccccc2)[nH]c1=O | 4.8 | > 4.8 | > 4.8 | < 1 | inactive
35 | Cc1c(CN2CCCc3ccccc32)nc(SCC(=O)c2ccccc2)[nH]c1=O | 12.2 | 0.39 | > 12.2 | 31 | inactive
36 | Cc1c(CN2CCCc3ccccc32)nc(SCc2ccc(C#N)cc2)[nH]c1=O | 13 | 1.78 | > 13 | 7 | inactive
37 | CCc1c(CN2CCCc3ccccc32)nc(SCC(=O)c2ccc(OC)cc2)[nH]c1=O | 61.8 | 0.38 | > 61.8 | 164 | inactive
38 | CCc1c(CN2CCCc3ccccc32)nc(SCC(=O)c2ccc([N+](=O)[O-])cc2)[nH]c1=O | 111 | 1.98 | > 111 | 56 | inactive
39 | Cc1ccc(C(=O)CSc2nc(CN3CCCc4ccccc43)cc(=O)[nH]2)cc1 | 156 | 28 | > 156 | 6 | inactive
40 | O=C(CSc1nc(CN2CCCc3ccccc32)cc(=O)[nH]1)c1ccc(Cl)cc1 | 75.6 | > 75.6 | > 75.6 | < 1 | inactive
41 | Cc1c(CN2CCCc3ccccc32)nc(SCC(=O)c2ccc([N+](=O)[O-])cc2)[nH]c1=O | 23.7 | ≥ 3.13 | > 23.7 | ≤ 8 | inactive
42 | O=c1cc(CN2CCCc3ccccc32)nc(SCc2ccc(Cl)cc2)[nH]1 | > 53.6 | > 53.6 | > 53.6 | < 1 | inactive
43 | CC(C)Nc1cccnc1N1CCN(C(=O)c2cc3cc(NS(C)(=O)=O)ccc3[nH]2)CC1 [DELAVIRDINE] | > 3.83 | – | – | > 12 | –
